Results taken from article PMC3147223 (Journal of biomedical materials research. Part A, 2009).
Where no end group is shown, it is not given here.

Legend:
Human pulmonary ECs = experiment: Competitive platelet-EC static adhesion assay: EC adhesion; type: cell-based; conditions: washed suspension of 190 EC/μl and 50,000 platelet/μl, 30 min, 37°C, n=3, FN=1
Method in brief: (§1)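 Passage-7 ECs were detached (Cellstripper, 30 min) and mixed in 1% BSA with washed platelets (citrated donor blood; PRP pelleted, EDTA-PBS wash), plus 2 mM CaCl2 and 1 mM MgCl2 final. Surfaces (FSP adsorbed 24 h on fluorosilane monolayers, or FN-coated glass) were pre-blocked with 2% BSA for 30 min. Samples were PFA-fixed and stained with FITC anti-CD41a, phalloidin and DAPI. 14–33 epifluorescent fields/surface were analysed; two-sample t-test.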

platelets = experiment: Competitive platelet-EC static adhesion assay: platelet adhesion; type: cell-based, human; conditions: washed suspension of 190 EC/μl and 50,000 platelet/μl, 30 min, 37°C, n=3, FN=1
Method in brief: as §1

Substance	EC adhesion (EC population) normalized to FN (Human pulmonary ECs)	Platelet surface coverage normalized to FN, platelet-EC suspension (platelets)
GSSS-*CRRETAWAC* (disulfide) [cRRE FSP]	0.93	–
GSSSRGD [RGD FSP]	0.99	1.99
cyclic(RGDfE)-SSSK (head to tail) [cRGD FSP]	1.05	2.66
